B1: NELF-E aptamer (parent)
chain: CCCAACGACUGCCGAGCGAGAUUACGCUUGAGCGCCCCACUGAGGAUGCCCACGGGCGAUUGGGGCACGG

Variants of B1 are the subject of the series. Nature of the series: HiTS-RAP. Particulars: with NELF-E (Drosophila). An outline of the steps: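 Kd came from weighted Hill fits to the first binding curve, with intensities normalised to sequencing intensity and averaged per sequence, keeping only fits whose variance was below 1,000,000. That curve was imaged on an Illumina GAIIx flowcell, where sequenced aptamer DNA templates with a T7 promoter and ter site had been transcribed in situ by T7 RNA polymerase and halted by GST-Tus (30 minutes, 37°C). Before each image, clusters equilibrated for 30 minutes at room temperature with NELF-E-mOrange at 0.064 to 1000 nM in HEPES binding buffer.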
In the case of U29G C66U, the Kd was 4.32 nM.

As for U23G U60G, the Kd turned out to be 4.68 nM.

U23G U60C: the Kd came to 11.9 nM.

U23G U60A: the Kd came out at 12.9 nM.

U29C A43U: the Kd turned out to be 43.4 nM.

Take C25G U29G: the Kd was 6.18 nM.

On to A24G G54A, for which the Kd was 11.9 nM.

For the variant A24G G54U, the Kd was 7.49 nM.

Take A24G G30U: the dissociation constant Kd came to 7.16 nM.

As to A24G G30A, the Kd is 5.17 nM.

Take U23G C57U: the Kd came to 5.72 nM.

As to A31U A39U, the Kd is 38.1 nM.

Turning to A31C, the Kd was determined as 4.61 nM.

As for A31U, the Kd was 5.92 nM.

For A31G, the Kd worked out at 6.92 nM.

Consider U23G, for which the Kd turned out to be 4.99 nM.

Turning to A31U U41G, the Kd was 7.78 nM.

As to U28C A52U, the Kd is 32.7 nM.

In the case of U23G A46G, the Kd amounted to 59.5 nM.

Regarding U23G A46U, the equilibrium dissociation constant (Kd) stood at 69.3 nM.

In the case of U29A A39G, the Kd stood at 5.71 nM.

As to U29A A39U, the Kd was determined as 20.9 nM.

Consider A24G G42A, for which the Kd turned out to be 56 nM.

Take A24G C33U: the Kd was 5.71 nM.

In the case of A24G C33G, the Kd was 8.38 nM.

Take U29G G58U: the Kd is 8.12 nM.

For the variant U29G G42U, the Kd turned out to be 10.4 nM.

Regarding U29G G42A, the Kd was determined as 24.6 nM.

A24G A52U: the Kd worked out at 14.2 nM.

In the case of A24G A52G, the Kd amounted to 5.14 nM.

Turning to U23C A24G, the Kd stood at 5.24 nM.

As for A24G C57U, the Kd amounted to 6.3 nM.

In the case of U28G A39G, the Kd worked out at 11.2 nM.

Take A31G A52U: the Kd was determined as 21.5 nM.

Turning to U29G C38U, the Kd is 8.13 nM.

Turning to U29G A39C, the Kd came to 24.7 nM.

As to U29G A39U, the Kd stood at 26.4 nM.

Regarding U29G A39G, the Kd turned out to be 7.69 nM.

G30U A31G: the Kd is 6.4 nM.

As for U29G C35G, the Kd amounted to 4.89 nM.

Consider U29G C35U, for which the Kd is 17.1 nM.

As for U29C U61A, the Kd turned out to be 38 nM.

Take U23G A24U: the Kd stood at 6.08 nM.

On to U23G A24G, for which the Kd was found to be 5.97 nM.

Take U28C A59G: the Kd worked out at 113 nM.

U23G G65A: the Kd stood at 4.87 nM.

With U23G G65U, the Kd worked out at 6.65 nM.

For U23G A43G, the Kd was determined as 25.1 nM.

For U23G A43U, the Kd is 85.7 nM.

As to U29G C33G, the Kd was 6.45 nM.

For the variant U29G C33U, the Kd is 6.03 nM.

A31G A39G: the Kd amounted to 14.3 nM.

Regarding A24G U29C, the Kd came out at 4.85 nM.

Regarding A24G U29A, the Kd turned out to be 4.42 nM.

On to A24G U29G, for which the Kd was 5.84 nM.

A24G G56A: the Kd came out at 11.9 nM.

Regarding A24G G56U, the Kd turned out to be 8.45 nM.

Turning to U29G U61G, the Kd turned out to be 14.4 nM.

Consider U29G U61A, for which the Kd was 28.1 nM.

In the case of U29G U61C, the equilibrium dissociation constant (Kd) worked out at 59.2 nM.

A24G A43G: the Kd was found to be 27.9 nM.

Consider A24G A43U, for which the Kd amounted to 55.4 nM.

Take A24G G65A: the Kd came to 5.2 nM.

With A24G G65U, the Kd was 6 nM.

On to U23G G34A, for which the Kd is 7.56 nM.

For U23G G34U, the Kd turned out to be 5.63 nM.

As for U23G U29G, the Kd is 5.13 nM.

As to U23G U29A, the Kd was 5.6 nM.

Turning to U23G U29C, the dissociation constant (Kd) turned out to be 5.67 nM.

Consider G26U U41G, for which the Kd is 6.71 nM.

For the variant C27U U28G, the Kd is 5.03 nM.

With U29A U41C, the Kd was determined as 79.2 nM.

In the case of U29A U41G, the Kd worked out at 6.07 nM.

For the variant U23G C27U, the Kd was determined as 4.59 nM.

Regarding A24G A67U, the Kd is 7.95 nM.

For A24G A67G, the Kd is 6.13 nM.

Turning to G26C C27G, the Kd came out at 3.95 nM.

Turning to A24G C37U, the Kd is 15.3 nM.

Regarding A24G C37A, the Kd was determined as 10.1 nM.

Take A24G C37G: the Kd is 7.93 nM.

Regarding A24U U41G, the Kd was found to be 6.61 nM.

For the variant A24G C40G, the Kd was 6.34 nM.

For G26C, the Kd is 13.8 nM.

As to G26A, the Kd was found to be 4.05 nM.

In the case of G26U, the Kd turned out to be 5.53 nM.

As to G26U U29G, the Kd worked out at 7.41 nM.

Regarding U29G C36G, the Kd is 8.06 nM.

For the variant U29G C36U, the Kd stood at 9.64 nM.

Take A24G C50U: the Kd stood at 9.69 nM.

With A31G G64A, the Kd turned out to be 10.8 nM.

Consider U23G G54A, for which the Kd was found to be 14.4 nM.

Consider U23G G54U, for which the Kd was found to be 11.1 nM.

Consider U23G U47A, for which the Kd is 13.5 nM.

In the case of U23G U47G, the Kd is 6.6 nM.

Consider U29G G44U, for which the Kd amounted to 8.78 nM.

As to U29G G44A, the Kd is 94.7 nM.

As to C27G U29G, the Kd was 5.43 nM.

With A24G U28G, the Kd was 8.97 nM.

Take A24G U28C: the Kd stood at 12.3 nM.

For the variant A24G U28A, the Kd turned out to be 3.42 nM.

With A31G C51U, the Kd was found to be 7.88 nM.

On to A31G G65A, for which the Kd was found to be 9.82 nM.

Consider U29G C53U, for which the Kd was 3.72 nM.

For the variant U29G C53G, the Kd came to 5.71 nM.

Take U28C G34A: the Kd stood at 37.6 nM.

On to U23G G44A, for which the Kd was 68.6 nM.

For U23G G44U, the Kd is 6.93 nM.

Turning to A24G G55A, the Kd turned out to be 11.1 nM.

For the variant U29A C37U, the Kd was 7.5 nM.

Regarding C25A, the Kd was found to be 4.89 nM.

Regarding C25U, the Kd was determined as 5.19 nM.

Turning to C25G, the Kd came to 5.2 nM.

U28C: the Kd was 8.26 nM.

For U28A, the Kd was 4.43 nM.

Regarding U28G, the Kd came to 6.24 nM.

U23G C50U: the Kd was 12.6 nM.

Turning to U23G C50A, the Kd turned out to be 16.7 nM.

U23G C50G: the Kd is 5.73 nM.

As to U23G G56U, the Kd is 5.61 nM.

U23G G56A: the Kd was 8.2 nM.

As for U28C U61A, the Kd came to 43.5 nM.

For the variant U29G G64A, the equilibrium dissociation constant (Kd) was determined as 7.34 nM.

Regarding U29G G64C, the Kd worked out at 5.11 nM.

With U29G G64U, the Kd turned out to be 6.21 nM.

In the case of U29G A46G, the Kd was 22.4 nM.

Turning to U29G A46U, the Kd came to 77.8 nM.

For U29G C37A, the Kd amounted to 14.8 nM.

In the case of U29G C37U, the Kd worked out at 12.4 nM.

As for U29G C37G, the Kd was 8.38 nM.

With A24G G26U, the Kd amounted to 6.2 nM.

Take A24G G26A: the Kd worked out at 5.08 nM.

With U23G C36G, the Kd was determined as 5.58 nM.

For the variant U23G C36A, the Kd worked out at 8.43 nM.

U23G C36U: the Kd stood at 8.06 nM.

Regarding U23C U29G, the Kd was determined as 4.34 nM.

For the variant G26U C27G, the Kd stood at 4.95 nM.

For U29G G34U, the Kd was found to be 5.71 nM.

In the case of U29G G34A, the Kd came out at 7.56 nM.

On to A31G A67U, for which the Kd came out at 10.7 nM.

As to A24G A31G, the Kd was found to be 6.54 nM.

Turning to A24G A31U, the Kd is 6.88 nM.

Consider A24G C27U, for which the Kd came to 6.16 nM.

For A24G G63U, the Kd came out at 11 nM.

As for A24G G63A, the Kd was 14.3 nM.

Consider U23G C33A, for which the Kd was found to be 5.51 nM.

Turning to U23G C33U, the Kd is 6.01 nM.

U23G C33G: the Kd amounted to 8.04 nM.

U29A A31G: the Kd turned out to be 5.67 nM.

With U29A A31U, the Kd came out at 4.6 nM.

Regarding U29G A52G, the Kd stood at 4.39 nM.

Turning to U29G A52U, the Kd worked out at 15.5 nM.

Turning to U23G U28G, the Kd was 7.22 nM.

Turning to U23G U28C, the Kd was 9 nM.

Turning to U23G U28A, the Kd came out at 5.01 nM.

Regarding A24G G48A, the Kd amounted to 14.2 nM.

For the variant U23G C40G, the Kd is 5.5 nM.

As to U23G C40U, the Kd was 135 nM.

As for U29G C49U, the Kd was determined as 22.4 nM.

Regarding G30A A31G, the Kd is 5.33 nM.

Regarding U28C U29G, the Kd worked out at 8.69 nM.

For the variant G26A U29G, the Kd is 5.28 nM.

For A31U C53U, the Kd is 3.69 nM.

As for U23G A52U, the Kd was determined as 17.6 nM.

For the variant U23G A52G, the Kd amounted to 4.37 nM.

With U29A C53U, the Kd is 5.35 nM.

Take A24G A59G: the Kd came out at 36.5 nM.

On to U29G A43G, for which the Kd was found to be 14 nM.

The values are drawn from the RNAGym collection of RNA variant scans (doi:10.1038/nmeth.2970).
